Tests used:
Conditions in all cases: stereoisomer not certain
UniProt Q8VGC6 = target: T1, UniProt Q8VGC6
T1 sequence (whole entry): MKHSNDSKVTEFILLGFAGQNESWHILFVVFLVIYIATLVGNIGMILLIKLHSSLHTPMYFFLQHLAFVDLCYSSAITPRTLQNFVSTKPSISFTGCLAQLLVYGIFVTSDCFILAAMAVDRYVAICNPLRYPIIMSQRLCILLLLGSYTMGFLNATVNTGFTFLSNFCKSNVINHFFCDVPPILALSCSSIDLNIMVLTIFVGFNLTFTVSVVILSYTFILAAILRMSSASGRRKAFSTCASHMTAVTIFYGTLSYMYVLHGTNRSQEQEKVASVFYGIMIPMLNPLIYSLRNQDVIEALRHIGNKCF
How it was run: (§1)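 Each entry records the cell line, G-protein, co-transfected protein and tags used. Methods varied with the source, often transient luciferase assays in mammalian cell lines. A receptor–molecule pair is called responsive (active) if the original authors judged its signal statistically different from baseline and non-responsive (inactive) otherwise.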

UniProt Q8VGD7 = target: T2, UniProt Q8VGD7
T2 sequence (whole entry): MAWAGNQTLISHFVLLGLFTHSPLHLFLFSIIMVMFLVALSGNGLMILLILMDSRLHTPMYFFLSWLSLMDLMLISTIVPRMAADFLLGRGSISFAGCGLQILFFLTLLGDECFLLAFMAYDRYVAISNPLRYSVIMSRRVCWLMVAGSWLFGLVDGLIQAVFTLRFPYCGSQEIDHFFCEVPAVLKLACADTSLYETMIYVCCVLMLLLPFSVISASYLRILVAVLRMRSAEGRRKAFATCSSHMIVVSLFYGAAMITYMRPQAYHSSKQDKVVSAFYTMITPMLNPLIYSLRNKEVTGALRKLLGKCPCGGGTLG
How it was run: as §1

UniProt Q8VGH1 = target: T3, UniProt Q8VGH1
T3 sequence (whole entry): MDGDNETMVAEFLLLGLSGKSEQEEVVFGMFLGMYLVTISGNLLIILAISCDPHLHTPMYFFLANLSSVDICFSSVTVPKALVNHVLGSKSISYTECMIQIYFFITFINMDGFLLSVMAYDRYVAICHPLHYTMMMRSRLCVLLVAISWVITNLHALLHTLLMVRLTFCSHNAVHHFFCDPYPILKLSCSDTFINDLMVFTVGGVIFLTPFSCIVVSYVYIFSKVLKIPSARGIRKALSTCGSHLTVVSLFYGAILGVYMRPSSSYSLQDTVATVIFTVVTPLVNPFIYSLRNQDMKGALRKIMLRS
How it was run: as §1

UniProt Q8VGJ1 = target: T4, UniProt Q8VGJ1
T4 sequence (whole entry): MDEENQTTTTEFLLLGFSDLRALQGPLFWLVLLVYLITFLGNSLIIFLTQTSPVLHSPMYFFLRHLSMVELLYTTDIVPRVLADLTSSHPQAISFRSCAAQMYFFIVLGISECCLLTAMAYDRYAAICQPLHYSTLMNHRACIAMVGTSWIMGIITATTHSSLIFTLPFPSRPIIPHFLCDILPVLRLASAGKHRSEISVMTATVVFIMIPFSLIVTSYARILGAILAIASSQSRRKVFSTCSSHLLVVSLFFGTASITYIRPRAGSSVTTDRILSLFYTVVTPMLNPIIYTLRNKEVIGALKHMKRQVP
How it was run: as §1

UniProt Q8VGJ3 = target: T5, UniProt Q8VGJ3
T5 sequence (whole entry): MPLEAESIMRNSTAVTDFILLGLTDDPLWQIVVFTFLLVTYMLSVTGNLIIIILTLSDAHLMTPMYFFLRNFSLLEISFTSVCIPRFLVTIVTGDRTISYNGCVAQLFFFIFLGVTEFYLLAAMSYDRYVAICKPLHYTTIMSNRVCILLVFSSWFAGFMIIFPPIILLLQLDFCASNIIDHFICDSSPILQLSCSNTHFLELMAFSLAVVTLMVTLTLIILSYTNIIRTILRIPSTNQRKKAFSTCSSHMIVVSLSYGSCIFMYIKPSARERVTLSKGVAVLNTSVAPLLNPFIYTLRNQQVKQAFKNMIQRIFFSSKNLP
How it was run: as §1

UniProt Q8VGJ5 = target: T6, UniProt Q8VGJ5
T6 sequence (whole entry): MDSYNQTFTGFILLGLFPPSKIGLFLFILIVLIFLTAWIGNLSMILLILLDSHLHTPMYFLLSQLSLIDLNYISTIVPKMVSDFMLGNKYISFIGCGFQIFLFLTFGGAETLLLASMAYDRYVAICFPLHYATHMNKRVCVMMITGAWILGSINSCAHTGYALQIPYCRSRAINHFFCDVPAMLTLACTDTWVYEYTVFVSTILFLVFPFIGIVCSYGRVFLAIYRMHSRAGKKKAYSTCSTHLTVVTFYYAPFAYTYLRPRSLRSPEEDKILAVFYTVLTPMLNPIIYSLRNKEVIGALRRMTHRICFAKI
How it was run: as §1

UniProt Q8VGL0 = target: T7, UniProt Q8VGL0
T7 sequence (whole entry): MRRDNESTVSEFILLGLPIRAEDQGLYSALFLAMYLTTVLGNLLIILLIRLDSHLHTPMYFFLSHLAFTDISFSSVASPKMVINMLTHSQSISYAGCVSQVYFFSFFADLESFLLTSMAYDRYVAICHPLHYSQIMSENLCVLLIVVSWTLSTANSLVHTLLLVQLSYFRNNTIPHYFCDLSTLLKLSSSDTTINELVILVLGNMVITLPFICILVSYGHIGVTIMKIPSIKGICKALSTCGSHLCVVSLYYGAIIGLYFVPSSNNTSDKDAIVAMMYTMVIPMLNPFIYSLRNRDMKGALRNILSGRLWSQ
How it was run: as §1

UniProt Q8VGL7 = target: T8, UniProt Q8VGL7
T8 sequence (whole entry): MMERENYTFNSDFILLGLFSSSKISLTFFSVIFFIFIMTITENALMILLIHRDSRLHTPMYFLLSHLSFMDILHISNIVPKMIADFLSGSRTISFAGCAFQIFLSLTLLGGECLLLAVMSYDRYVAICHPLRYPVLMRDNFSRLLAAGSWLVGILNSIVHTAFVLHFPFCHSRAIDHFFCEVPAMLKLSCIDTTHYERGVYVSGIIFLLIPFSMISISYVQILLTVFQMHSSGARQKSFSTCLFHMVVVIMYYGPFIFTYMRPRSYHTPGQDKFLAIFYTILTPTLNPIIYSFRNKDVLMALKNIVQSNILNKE
How it was run: as §1

UniProt Q8VGM2 = target: T9, UniProt Q8VGM2
T9 sequence (whole entry): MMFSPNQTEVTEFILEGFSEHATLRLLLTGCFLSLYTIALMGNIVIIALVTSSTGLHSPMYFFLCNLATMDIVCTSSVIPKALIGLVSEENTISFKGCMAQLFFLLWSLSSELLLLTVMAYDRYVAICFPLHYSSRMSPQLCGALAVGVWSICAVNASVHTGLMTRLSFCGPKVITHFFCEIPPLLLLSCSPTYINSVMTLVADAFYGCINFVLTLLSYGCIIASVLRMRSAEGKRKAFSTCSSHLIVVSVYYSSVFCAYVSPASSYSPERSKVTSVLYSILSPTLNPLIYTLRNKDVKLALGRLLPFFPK
How it was run: as §1

UniProt Q8VGP6 = target: T10, UniProt Q8VGP6
T10 sequence (whole entry): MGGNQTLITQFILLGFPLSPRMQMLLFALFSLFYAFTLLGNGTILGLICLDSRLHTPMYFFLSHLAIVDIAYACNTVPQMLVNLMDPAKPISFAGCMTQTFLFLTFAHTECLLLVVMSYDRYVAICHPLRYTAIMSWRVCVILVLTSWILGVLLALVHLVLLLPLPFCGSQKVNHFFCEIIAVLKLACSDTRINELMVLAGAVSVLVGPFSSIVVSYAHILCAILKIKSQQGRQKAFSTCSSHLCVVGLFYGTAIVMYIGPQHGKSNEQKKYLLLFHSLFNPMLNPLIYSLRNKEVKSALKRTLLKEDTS
How it was run: as §1

UniProt Q8VGQ3 = target: T11, UniProt Q8VGQ3
T11 sequence (whole entry): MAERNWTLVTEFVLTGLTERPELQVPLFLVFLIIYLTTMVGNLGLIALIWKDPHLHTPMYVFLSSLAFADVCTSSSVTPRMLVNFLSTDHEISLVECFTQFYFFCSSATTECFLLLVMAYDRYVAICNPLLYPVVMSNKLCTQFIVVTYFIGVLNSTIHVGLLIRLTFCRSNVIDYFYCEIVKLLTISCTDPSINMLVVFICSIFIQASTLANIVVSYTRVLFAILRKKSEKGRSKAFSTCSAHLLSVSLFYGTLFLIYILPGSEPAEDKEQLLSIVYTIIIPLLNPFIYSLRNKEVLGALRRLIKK
How it was run: as §1

UniProt Q8VGT4 = target: T12, UniProt Q8VGT4
T12 sequence (whole entry): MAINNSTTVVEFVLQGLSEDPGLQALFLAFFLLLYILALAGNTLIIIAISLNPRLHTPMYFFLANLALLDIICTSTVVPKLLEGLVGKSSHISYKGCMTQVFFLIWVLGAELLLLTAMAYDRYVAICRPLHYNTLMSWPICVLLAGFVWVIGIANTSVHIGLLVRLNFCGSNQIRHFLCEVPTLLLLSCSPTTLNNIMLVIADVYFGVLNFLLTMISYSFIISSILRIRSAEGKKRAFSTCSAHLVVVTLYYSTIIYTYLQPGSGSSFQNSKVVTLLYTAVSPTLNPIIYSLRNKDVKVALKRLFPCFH
How it was run: as §1

UniProt Q8VGU3 = target: T13, UniProt Q8VGU3
T13 sequence (whole entry): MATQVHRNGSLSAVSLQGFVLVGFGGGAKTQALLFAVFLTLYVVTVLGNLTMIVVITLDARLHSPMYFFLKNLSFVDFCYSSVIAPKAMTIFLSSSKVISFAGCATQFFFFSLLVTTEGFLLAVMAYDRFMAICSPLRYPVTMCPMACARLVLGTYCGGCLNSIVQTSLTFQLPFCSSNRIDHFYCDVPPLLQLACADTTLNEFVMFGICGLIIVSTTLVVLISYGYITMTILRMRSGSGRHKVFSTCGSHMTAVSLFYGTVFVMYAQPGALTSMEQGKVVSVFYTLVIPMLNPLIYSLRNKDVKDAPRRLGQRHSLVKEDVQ
How it was run: as §1

UniProt Q8VGV1 = target: T14, UniProt Q8VGV1
T14 sequence (whole entry): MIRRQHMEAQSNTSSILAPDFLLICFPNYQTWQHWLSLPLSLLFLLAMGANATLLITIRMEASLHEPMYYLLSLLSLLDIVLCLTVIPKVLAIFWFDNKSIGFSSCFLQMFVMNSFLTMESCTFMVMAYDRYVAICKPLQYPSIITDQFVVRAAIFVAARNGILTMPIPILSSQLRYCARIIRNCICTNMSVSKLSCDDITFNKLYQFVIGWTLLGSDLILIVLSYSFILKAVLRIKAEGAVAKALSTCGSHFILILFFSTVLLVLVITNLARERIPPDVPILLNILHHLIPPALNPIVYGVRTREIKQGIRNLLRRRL
How it was run: as §1

UniProt Q8VGV7 = target: T15, UniProt Q8VGV7
T15 sequence (whole entry): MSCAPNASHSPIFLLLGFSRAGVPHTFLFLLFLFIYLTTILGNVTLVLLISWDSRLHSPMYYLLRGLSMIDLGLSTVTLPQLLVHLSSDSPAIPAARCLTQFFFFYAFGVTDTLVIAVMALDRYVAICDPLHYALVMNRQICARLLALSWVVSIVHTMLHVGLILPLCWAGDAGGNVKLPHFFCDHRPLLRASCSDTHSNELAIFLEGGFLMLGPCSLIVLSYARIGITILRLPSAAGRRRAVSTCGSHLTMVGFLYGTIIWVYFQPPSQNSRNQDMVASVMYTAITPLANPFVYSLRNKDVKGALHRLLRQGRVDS
How it was run: as §1

UniProt Q8VGX3 = target: T16, UniProt Q8VGX3
T16 sequence (whole entry): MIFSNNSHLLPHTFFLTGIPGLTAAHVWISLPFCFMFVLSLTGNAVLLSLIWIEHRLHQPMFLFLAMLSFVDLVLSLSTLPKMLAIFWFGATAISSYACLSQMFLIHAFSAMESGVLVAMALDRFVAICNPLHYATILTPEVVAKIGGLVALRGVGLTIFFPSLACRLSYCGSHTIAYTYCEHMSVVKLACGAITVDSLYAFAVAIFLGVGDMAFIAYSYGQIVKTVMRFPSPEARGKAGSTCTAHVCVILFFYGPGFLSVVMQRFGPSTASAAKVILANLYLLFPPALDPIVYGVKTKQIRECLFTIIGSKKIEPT
How it was run: as §1

UniProt Q8VGX5 = target: T17, UniProt Q8VGX5
T17 sequence (whole entry): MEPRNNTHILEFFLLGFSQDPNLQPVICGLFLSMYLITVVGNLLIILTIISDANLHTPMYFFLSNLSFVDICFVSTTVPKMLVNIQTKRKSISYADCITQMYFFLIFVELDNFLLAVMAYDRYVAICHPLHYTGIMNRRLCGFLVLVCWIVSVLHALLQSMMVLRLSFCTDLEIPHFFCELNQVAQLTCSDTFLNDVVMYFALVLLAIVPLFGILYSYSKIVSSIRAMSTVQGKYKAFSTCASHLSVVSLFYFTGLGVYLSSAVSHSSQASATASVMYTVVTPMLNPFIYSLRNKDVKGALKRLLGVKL
How it was run: as §1

CC(=O)Oc1ccccc1
odorant receptor agonist call (UniProt Q8VGC6): active | odorant receptor agonist call (UniProt Q8VGD7): inactive | odorant receptor agonist call (UniProt Q8VGH1): inactive | odorant receptor agonist call (UniProt Q8VGJ1): inactive | odorant receptor agonist call (UniProt Q8VGJ3): inactive | odorant receptor agonist call (UniProt Q8VGJ5): inactive | odorant receptor agonist call (UniProt Q8VGL0): inactive | odorant receptor agonist call (UniProt Q8VGL7): inactive | odorant receptor agonist call (UniProt Q8VGM2): inactive | odorant receptor agonist call (UniProt Q8VGP6): inactive | odorant receptor agonist call (UniProt Q8VGQ3): inactive | odorant receptor agonist call (UniProt Q8VGT4): inactive | odorant receptor agonist call (UniProt Q8VGU3): inactive | odorant receptor agonist call (UniProt Q8VGV1): inactive | odorant receptor agonist call (UniProt Q8VGV7): inactive | odorant receptor agonist call (UniProt Q8VGX3): inactive | odorant receptor agonist call (UniProt Q8VGX5): active

COc1ccccc1
odorant receptor agonist call (UniProt Q8VGC6): inactive | odorant receptor agonist call (UniProt Q8VGJ3): inactive | odorant receptor agonist call (UniProt Q8VGL0): inactive | odorant receptor agonist call (UniProt Q8VGU3): inactive | odorant receptor agonist call (UniProt Q8VGV7): inactive | odorant receptor agonist call (UniProt Q8VGX3): inactive | odorant receptor agonist call (UniProt Q8VGX5): inactive

Reference: the M2OR odorant receptor database
